Laboratory results reported in ChEMBL document CHEMBL4725426, “Targeted Detection of Cyclooxygenase-1 in Ovarian Cancer” (ACS Med Chem Lett, 2020).
The source made the active and inactive calls. The rule behind the calls is not given here.

Assays:
[1] = Drug uptake in NU-Fox1nu nude mouse xenografted with COX-1 expressing human OVCAR3 cells at 1 mg/kg, ip and measured after 3 to 4 hrs post-drug administration by IVIS spectrum in vivo fluorescence imaging analysis; type: ADME, organism-based; conditions: time 3-4 hrs
In short: (§1)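 Female athymic nude mice carried subcutaneous OVCAR-3 xenografts on the left hind flank, grown to about 750–1000 mm³. Probe given i.p. at 1 mg/kg in DMSO. Mice lightly anesthetized and imaged on an IVIS system at 15 min, 30 min, 1, 2, 3 and 4 h post-injection.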

[2] = Drug uptake in kidney of NU-Fox1nu nude mouse xenografted with COX-1 expressing human OVCAR3 cells at 1 mg/kg, ip by IVIS spectrum ex vivo fluorescence imaging analysis; type: ADME, organism-based
In short: (§2)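 OVCAR-3 xenograft-bearing female nude mice (tumors 750–1000 mm³) were dosed with probe at 1 mg/kg i.p. in DMSO. After in vivo imaging, tumor, muscle, kidney and liver were collected and imaged ex vivo.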

[3] = Drug uptake in leg muscle of NU-Fox1nu nude mouse xenografted with COX-1 expressing human OVCAR3 cells at 1 mg/kg, ip by IVIS spectrum ex vivo fluorescence imaging analysis; type: ADME, organism-based; in short: as §2
[4] = target: T1, Prostaglandin G/H synthase 1 (Homo sapiens, UniProt P23219); assay: (§3) Binding affinity to COX-1 in human OVCAR3 cells assessed as protein labeling treated for 30 mins and subsequent compound washout followed by cultured in serum media measured after 45 mins by fluorescence microscope based optical imaging analysis; type: cell-based; conditions: OVCAR-3
T1 sequence (P23219 whole entry): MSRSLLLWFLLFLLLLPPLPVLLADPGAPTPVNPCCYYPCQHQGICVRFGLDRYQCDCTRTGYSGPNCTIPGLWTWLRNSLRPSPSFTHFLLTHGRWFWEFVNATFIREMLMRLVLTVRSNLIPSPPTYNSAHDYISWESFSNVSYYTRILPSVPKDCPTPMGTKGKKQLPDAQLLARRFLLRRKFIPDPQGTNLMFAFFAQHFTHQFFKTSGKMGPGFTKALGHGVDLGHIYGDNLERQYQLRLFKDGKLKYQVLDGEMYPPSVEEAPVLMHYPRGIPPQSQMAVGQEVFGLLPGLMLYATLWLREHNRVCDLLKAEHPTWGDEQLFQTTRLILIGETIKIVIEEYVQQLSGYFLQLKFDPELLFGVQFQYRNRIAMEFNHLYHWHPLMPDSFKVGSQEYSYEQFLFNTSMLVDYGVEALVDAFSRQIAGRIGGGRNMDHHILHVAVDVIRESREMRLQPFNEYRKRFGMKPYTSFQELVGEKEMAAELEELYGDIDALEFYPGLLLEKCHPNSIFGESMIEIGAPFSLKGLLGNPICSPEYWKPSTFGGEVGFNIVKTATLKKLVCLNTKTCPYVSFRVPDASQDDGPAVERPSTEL
In short: (§4)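 OVCAR-3 cells pretreated 30 min with vehicle or indomethacin, then exposed to probe 30 min, washed briefly and cultured 45 min in serum-containing medium. Intracellular fluorescence then imaged under a fluorescence microscope.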

[5] = target: T2, Prostaglandin G/H synthase 1 (Ovis aries, UniProt P05979); assay: Inhibition of ovine COX-1 assessed as [14C] arachidonic acid remaining using [14C] arachidonic acid as substrate preincubated for 20 mins followed by substrate addition measured after 30 sec by thin layer chromatography assay
T2 sequence (P05979 whole entry): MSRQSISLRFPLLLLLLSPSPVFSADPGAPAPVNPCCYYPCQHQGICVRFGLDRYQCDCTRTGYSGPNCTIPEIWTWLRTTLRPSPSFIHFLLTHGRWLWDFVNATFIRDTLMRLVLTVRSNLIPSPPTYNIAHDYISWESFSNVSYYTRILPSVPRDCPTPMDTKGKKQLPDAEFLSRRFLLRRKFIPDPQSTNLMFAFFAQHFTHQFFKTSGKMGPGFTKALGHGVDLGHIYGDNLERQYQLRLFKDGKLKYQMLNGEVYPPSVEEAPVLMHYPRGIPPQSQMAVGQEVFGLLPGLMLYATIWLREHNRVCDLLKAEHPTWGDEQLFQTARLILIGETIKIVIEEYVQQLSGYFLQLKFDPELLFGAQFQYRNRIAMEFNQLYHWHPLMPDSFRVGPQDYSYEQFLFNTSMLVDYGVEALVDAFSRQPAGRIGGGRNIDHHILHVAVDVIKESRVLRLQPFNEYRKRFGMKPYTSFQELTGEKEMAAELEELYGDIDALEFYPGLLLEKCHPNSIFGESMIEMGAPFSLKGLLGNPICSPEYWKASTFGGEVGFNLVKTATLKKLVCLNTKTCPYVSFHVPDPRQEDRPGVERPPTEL
In short: (§5)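 Purified ovine COX-1 or murine COX-2 preincubated 20 min with vehicle or compound at various concentrations. [1-¹⁴C]arachidonic acid was then added and the reaction run a further 30 s. Conversion read by thin layer chromatography. IC50 derived.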

[6] = Drug uptake in tumor of NU-Fox1nu nude mouse xenografted with COX-1 expressing human OVCAR3 cells at 1 mg/kg, ip by IVIS spectrum ex vivo fluorescence imaging analysis; type: ADME, organism-based, Neoplasm; in short: as §2
[7] = target: T1, Prostaglandin G/H synthase 1; assay: as §3, with “pretreated with indomethacin for 30 mins followed by compound treatment” for “treated”; type: cell-based; conditions: OVCAR-3; in short: as §4
[8] = target: T1, Prostaglandin G/H synthase 1; assay: Inhibition of COX-1 in human OVCAR3 cells assessed as [14C] arachidonic acid remaining using [14C] arachidonic acid as substrate preincubated for 30 mins followed by substrate addition measured after 30 mins; type: cell-based, OVCAR-3
In short: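 Intact OVCAR-3 cells treated 30 min with vehicle or compound across several concentrations, then given [1-¹⁴C]arachidonic acid for another 30 min. Medium aliquots were quenched, extracted, run on TLC and scanned for substrate remaining. IC50 taken from the concentration series.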

[9] = target: T3, Prostaglandin G/H synthase 2 (Mus musculus, UniProt Q05769); assay: Inhibition of murine COX-2 assessed as [14C] arachidonic acid remaining using [14C] arachidonic acid as substrate preincubated for 20 mins followed by substrate addition measured after 30 sec by thin layer chromatography assay; in short: as §5
T3 sequence (Q05769 whole entry): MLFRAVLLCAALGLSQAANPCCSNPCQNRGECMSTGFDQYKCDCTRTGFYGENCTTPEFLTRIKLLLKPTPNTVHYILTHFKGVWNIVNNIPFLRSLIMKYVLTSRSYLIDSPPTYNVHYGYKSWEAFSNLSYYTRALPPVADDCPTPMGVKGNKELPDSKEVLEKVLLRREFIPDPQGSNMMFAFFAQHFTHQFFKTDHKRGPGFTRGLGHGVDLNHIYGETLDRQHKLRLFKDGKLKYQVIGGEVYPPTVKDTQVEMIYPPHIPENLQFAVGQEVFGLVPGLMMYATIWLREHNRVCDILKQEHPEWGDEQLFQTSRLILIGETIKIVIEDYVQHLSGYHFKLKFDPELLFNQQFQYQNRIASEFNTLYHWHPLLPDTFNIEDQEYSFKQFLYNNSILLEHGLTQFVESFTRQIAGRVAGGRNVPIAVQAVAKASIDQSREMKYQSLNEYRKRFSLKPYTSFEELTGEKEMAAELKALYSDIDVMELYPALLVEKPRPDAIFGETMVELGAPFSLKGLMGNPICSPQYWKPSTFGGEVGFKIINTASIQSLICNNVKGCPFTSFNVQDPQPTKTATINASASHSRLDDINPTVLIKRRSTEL

[10] = Drug uptake in tumor of NU-Fox1nu nude mouse allografted with mouse ID8-NGL cells at 2 mg/kg, ip measured after 3 to 4 hrs post-drug administration by IVIS spectrum in vivo fluorescence imaging analysis relative to control; type: ADME, organism-based, Neoplasm; conditions: time 3-4 hrs
In short: (§6)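 Female athymic nude mice bearing ID8-NGL flank allografts (left hind flank, grown to 750–1000 mm³; n = 6). Probe given i.p. at 2 mg/kg in DMSO. Imaged under light anesthesia on an IVIS system 3 to 4 h post-injection.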

[11] = Drug uptake in tumor of NU-Fox1nu nude mouse allografted with mouse ID8-NGL cells at 2 mg/kg, ip treated with 10 mg/kg indomethacin 1hr prior to compound treatment followed by compound administration measured after 3 to 4 hrs post-drug administration by IVIS spectrum fluorescence imaging analysis; type: ADME, organism-based, Neoplasm; conditions: in vivo, time 3-4 hrs
In short: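 ID8-NGL flank allografts (750–1000 mm³) in nude mice. Indomethacin 10 mg/kg i.p. in DMSO given 1 h before probe (2 mg/kg i.p. in DMSO). Tumors imaged 3 to 4 h after probe; region-of-interest light emission read at 3.5 h in relative fluorescence units.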

[12] = Drug uptake in NU-Fox1nu nude mouse allografted with mouse ID8-NGL cells at 2 mg/kg, ip measured after 3 to 4 hrs post-drug administration by IVIS spectrum in vivo fluorescence imaging analysis; type: ADME, organism-based; conditions: time 3-4 hrs; in short: as §6
[13] = Drug uptake in NU-Fox1nu nude mouse xenografted with COX-1 expressing human OVCAR3 cells at 1 mg/kg, ip and measured before 2 hrs post-drug administration by IVIS spectrum in vivo fluorescence imaging analysis; type: ADME, organism-based; in short: as §1
[14] = Drug uptake in liver of NU-Fox1nu nude mouse xenografted with COX-1 expressing human OVCAR3 cells at 1 mg/kg, ip by IVIS spectrum ex vivo fluorescence imaging analysis; type: ADME, organism-based; in short: as §2

Drug uptake [1]: Active
Drug uptake [2]: Active
Drug uptake [3]: Active
Activity [4]: Active
IC50 [5]: 94 nM
Drug uptake [6]: Active
Activity [7]: inactive
IC50 [8]: 44 nM
IC50 [9]: > 1000 nM
fold change (FC) [10]: 8
Drug uptake [11]: Not Active
Drug uptake [12]: Active
Drug uptake [13]: Not Active
Drug uptake [14]: Active
Compound: COc1ccc(-n2nc(CCC(=O)NCCCCNC(=O)c3ccc(C4=c5cc6c7c(c5Oc5c4cc4c8c5CCCN8CCC4)CCC[N+]=7CCC6)c(C(=O)[O-])c3)cc2-c2ccc(C)cc2)cc1
